GASC1 inh: inhibitors of human demethylase GASC-1 KDM4C; Q9H3R0; GST-KDM4C 2-372, H3K9me3 peptide, LANCE TR-FRET; inhibition, % at 12.5 µM; actives 0.15% (n = 96,000); AID 720574;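 active = mean replicate inhibition above about 25%, with at least 55% of replicates also reaching it, limit read from the data, passing the limit was not always enough; inconclusive = only one of those two conditions met; inactive = neither condition met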
Target sequence (Q9H3R0 2-372 limits assumed): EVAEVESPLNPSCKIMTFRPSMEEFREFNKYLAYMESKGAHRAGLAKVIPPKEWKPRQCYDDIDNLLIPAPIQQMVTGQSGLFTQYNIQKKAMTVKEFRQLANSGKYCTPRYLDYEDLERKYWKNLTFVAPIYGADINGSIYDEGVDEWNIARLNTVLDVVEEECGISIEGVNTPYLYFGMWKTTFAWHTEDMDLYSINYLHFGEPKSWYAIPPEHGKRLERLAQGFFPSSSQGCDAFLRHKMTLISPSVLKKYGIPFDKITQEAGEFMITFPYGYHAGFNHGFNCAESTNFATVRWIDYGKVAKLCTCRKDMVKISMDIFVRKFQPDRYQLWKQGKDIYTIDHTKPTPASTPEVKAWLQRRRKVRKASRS
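Compound: one test concentration per compound; Material: GST-GASC-1 enzyme fragment 2-372; Amount: GASC-1 enzyme at 10 nM final in reaction; Also added: H3K9me3 peptide substrate, Fe(II), 2-oxoglutarate; Technique: LANCE TR-FRET; Times: 30 min demethylation and 1 h detection at room temperature.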
IDH1 mut inh: blocks human IDH1 R132H reductase activity; diaphorase/resazurin fluorescence, 60 min; inhibition, % at 10 µM; actives 0.18% (n = 70,000); AID 624101; in the data active = inhibition above about 34%; inconclusive = no clear call, values can overlap the other calls; inactive = below about 11%;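 note: 0% = DMSO and 100% = no enzyme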
T cruzi growth-1: blocks T. cruzi growth in NIH3T3 culture. T. cruzi beta-gal in NIH3T3, GalScreen luminescence, 90 h. inhibition, % at 8.34 µM. actives 5.9% (n = 77,000);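 active = mean inhibition above about 93%, with at least 55% of replicates each passing it, limit read from the data, passing the limit was not always enough; inconclusive = only one of those two conditions holds; inactive = neither condition holds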
T cruzi growth-2: blocks T. cruzi growth in NIH3T3 host cells; shares compounds with T cruzi growth-1; T. cruzi beta-gal in NIH3T3, GalScreen luminescence, 90 h; inhibition, % at 8.35 µM; actives 72% (n = 5,600); AID 651739;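 active = mean replicate inhibition above about 95% and at least 55% of replicates individually reaching it, limit read from the data; inconclusive = only one of the two criteria is met; inactive = neither criterion is met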
T cruzi growth-3: Trypanosoma cruzi proliferation inhibition; shares compounds with T cruzi growth-1; T. cruzi beta-gal in NIH3T3, GalScreen luminescence, 90 h; inhibition, % at 2.09 µM; actives 21% (n = 5,600); AID 651740;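 active = mean inhibition above about 95%, with at least 55% of replicates also reaching it, limit read from the data; inconclusive = meets just one of the two conditions; inactive = meets neither condition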;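 note: plate controls were neutral control median for no effect and positive control median for full effect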
NIH3T3 tox: cytotoxicity in mouse NIH/3T3 fibroblasts; shares compounds with T cruzi growth-1; NIH/3T3 viability, CellTiter-Glo ATP luminescence, 90 h; cytotoxicity (signal decrease), % at 8.35 µM; actives 14% (n = 5,600);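 active = mean signal decrease across replicates above about 35% based on untreated-well scatter, with enough replicates individually passing, limit read from the data; inconclusive = no rule stated though some were filed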;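 note: 0% = median of neutral control wells and 100% = median of positive control wells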
NIH3T3 tox 2: cytotoxicity in mouse NIH/3T3 fibroblasts | NIH/3T3 viability, CellTiter-Glo ATP luminescence, 90 h | shares compounds with T cruzi growth-1 | inhibition, % at 24.9 µM | actives 56% (n = 5,600);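 active = mean loss of cell viability signal at or above a set limit, and enough replicates individually reaching it; inconclusive = meets only the mean limit or only the replicate share; inactive = meets neither condition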;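 note: 0% = median of neutral control wells and 100% = median of positive control wells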
* = called active by the depositor; ? = inconclusive; · = no result given; ! = a repeat was not active. The entries come from a sample that favours hits as a whole.

SMILES	GASC1 inh	IDH1 mut inh	T cruzi growth-1	T cruzi growth-2	T cruzi growth-3	NIH3T3 tox	NIH3T3 tox 2
O=C(CC1NC2CCCCC2NC1=O)Nc1ccc(Cl)c(Cl)c1 (centres undefined)	·	0	·	·	·	·	·
COc1cc(-c2nnc(SCC(=O)c3ccc(-c4ccccc4)cc3)n2C)cc(OC)c1OC	·	0	·	·	·	·	·
N#Cc1cccc(-c2ccc([C@@H]3[C@H](CO)N4CCCCN(C(=O)Nc5ccccc5)C[C@@H]34)cc2)c1	-1	·	98*	108*	88	36*	106*
C[C@H](CO)N1C[C@H](C)[C@@H](CN(C)Cc2ccc3c(c2)OCO3)Oc2c(NC(=O)c3cnccn3)cccc2C1=O	0	·	35	·	·	·	·
C[C@H]1CCCCO[C@@H](CN(C)Cc2ccncc2)[C@@H](C)CN([C@@H](C)CO)C(=O)c2cc(NS(=O)(=O)c3cccs3)ccc2O1	0	6	32	·	·	·	·
COc1ccc(NC(=O)N(C)C[C@H]2OCCCC[C@H](C)Oc3ccc(N(C)C)cc3C(=O)N([C@H](C)CO)C[C@@H]2C)cc1	2	·	100*	60	7	4	-8
Cc1ccc(S(=O)(=O)N(C)C[C@@H]2OCCCC[C@H](C)Oc3ccc(NS(=O)(=O)c4ccc(F)cc4)cc3C(=O)N([C@H](C)CO)C[C@@H]2C)cc1	0	·	108*	97*	71	-20	-1
CCCC#Cc1ccc([C@@H]2[C@H](CO)N3CCCCN(S(=O)(=O)Cc4ccccc4)C[C@@H]23)cc1	0	·	83	·	·	·	·
C[C@H](CO)N1C[C@H](C)[C@@H](CN(C)C(=O)Cc2ccccn2)Oc2ncc(C#CC3CC3)cc2C1=O	1	·	104*	61	17	10	36*
Cc1oc(-c2cc(Cl)cc(Cl)c2)cc1C(=O)NCc1ccco1	·	0	·	·	·	·	·
OC[C@@H]1[C@H](c2ccc(C#Cc3ccccc3)cc2)[C@H]2CN(Cc3cncnc3)CCCCN12	-2	·	119*	98*	102*	37*	102*
C[C@H](CO)N1C[C@H](C)[C@@H](CN(C)C(=O)Cc2ccncc2)Oc2cc(C#CC3CCCCC3)ccc2S1(=O)=O	-1	·	86	·	·	·	·
C[C@@H]1CCCCO[C@H](CN(C)C(=O)Nc2cccc3ccccc23)[C@H](C)CN([C@H](C)CO)C(=O)c2cc(NS(=O)(=O)c3ccccc3)ccc2O1	0	·	·	·	·	·	·
COc1cccc(S(=O)(=O)N2CCCCN3[C@@H](CO)[C@H](c4ccc(C#CC5CC5)cc4)[C@@H]3C2)c1	-1	·	107*	109*	89	16	105*
Cc1ccc(S(=O)(=O)Nc2ccc3c(c2)C(=O)N([C@H](C)CO)C[C@@H](C)[C@@H](CN(C)S(=O)(=O)c2ccc(Cl)cc2)OCCCC[C@H](C)O3)cc1	1	·	117*	97*	107*	-24	8
Cc1ccc(S(=O)(=O)N2CC[C@H]3[C@H](CO)Nc4ccc(-c5ccccc5F)cc4[C@H]32)cc1	11	·	?	103*	87	46*	85*
CSC(=O)OCC1=C[C@H](O)[C@@H]2C(C(=O)O)=CO[C@@H](OC3OC(CO)C(O)C(O)C3O)[C@H]12 (some centres undefined)	·	0	·	·	·	·	·
COc1ccc(S(=O)(=O)Nc2ccc3c(c2)C(=O)N([C@@H](C)CO)C[C@@H](C)[C@@H](CN(C)S(=O)(=O)c2ccc(C)cc2)OCCCC[C@@H](C)O3)cc1	-1	·	·	·	·	·	·
N#C[C@@H]1[C@H](c2ccc(-c3ccc(F)cc3)cc2)[C@@H](CO)N1c1nc(-c2ccccc2)cs1	-5	·	·	·	·	·	·
Cc1ccc(S(=O)(=O)N(CC(=O)O)c2ccc(Br)cc2)cc1	·	1	·	·	·	·	·
Cc1cccc(NC(=O)COc2ccc3c(=O)c(-c4ccccc4)coc3c2)c1C	·	0	·	·	·	·	·
C[C@@H]1CN([C@@H](C)CO)S(=O)(=O)c2ccc(Br)cc2O[C@H]1CN(C)C(=O)C1CCCCC1	-1	0	74	·	·	·	·
CCC(=O)N(C)C[C@H]1Oc2cc(C#CCC(C)C)ccc2S(=O)(=O)N([C@H](C)CO)C[C@@H]1C	-1	-3	55	·	·	·	·
CC(C)NC(=O)N(C)C[C@H]1Oc2cc(C#Cc3ccc(F)cc3)ccc2S(=O)(=O)N([C@@H](C)CO)C[C@H]1C	0	0	107*	105*	21	-16	19
C[C@@H]1CN([C@@H](C)CO)C(=O)c2cc(C#Cc3ccccc3F)cnc2O[C@@H]1CN(C)C(=O)Cc1ccccc1	-2	0	71	·	·	·	·
SMILES	GASC1 inh	IDH1 mut inh	T cruzi growth-1	T cruzi growth-2	T cruzi growth-3	NIH3T3 tox	NIH3T3 tox 2
O=C(NCC1CC1)[C@H]1[C@H](CO)[C@H]2Cn3c(ccc(-c4ccccc4)c3=O)[C@H]2N1Cc1cocn1	8	·	98*	-7	-3	-16	-23
Cc1cc(C)c(S(=O)(=O)NCC(=O)Nc2ccc(Br)cc2)c(C)c1	·	0	·	·	·	·	·
COc1cc(OC)c(NC(=O)CN(C)S(=O)(=O)c2ccc(Br)cc2)cc1Cl	·	0	·	·	·	·	·
O=C(CN1CCOCC1)N1CCCCN2[C@H](CO)[C@H](c3ccc(/C=C/c4ccccc4)cc3)[C@H]2C1	0	·	100*	97*	62	25	105*
COc1ccc(CN(C)C[C@H]2OCCCC[C@@H](C)Oc3ccc(NC(=O)Nc4ccc5c(c4)OCO5)cc3C(=O)N([C@@H](C)CO)C[C@@H]2C)cc1	2	2	94	·	·	·	·
O=C(CSc1n[nH]c(-c2ccncc2)n1)N1c2ccccc2Sc2ccccc21	·	1	·	·	·	·	·
NC(=O)Cc1ccc(O)c(Cl)c1	·	0	·	·	·	·	·
Cc1ccccc1OCC(=O)Nc1cccc(NC(=O)C(C)C)c1	·	0	·	·	·	·	·
CSc1ccccc1NC(=O)CN(c1ccc(I)cc1)S(C)(=O)=O	·	0	·	·	·	·	·
CN1C(=O)c2cc(NC(=O)c3cnccn3)ccc2OC[C@@H]2O[C@H](CC(=O)N[C@@H]3CCN(Cc4ccccc4)C3)CC[C@H]21	2	·	85	·	·	·	·
C[C@@H]1CN([C@@H](C)CO)S(=O)(=O)c2ccc(C#Cc3ccc(F)cc3)cc2O[C@@H]1CN(C)S(C)(=O)=O	1	5	?	91	36	36*	74*
C[C@@H]1CN([C@@H](C)CO)S(=O)(=O)c2ccc(C3=CCCC3)cc2O[C@H]1CN(C)CC1CC1	-2	0	93	·	·	·	·
COc1ccccc1-c1ccc2c(c1)[C@H]1[C@H](CCN1C(=O)C1CC1)[C@H](CO)N2	1	·	88	·	·	·	·
CNC(=S)N(Cc1ccco1)C1CC(=O)N(c2ccc(C(=O)OC)cc2)C1=O (centres undefined)	·	0	·	·	·	·	·
CC(C)CC#Cc1cnc2c(c1)C(=O)N([C@@H](C)CO)C[C@H](C)[C@@H](CN(C)Cc1cccc(F)c1)O2	1	-2	102*	108*	83	17	105*
C/C=C/c1ccc2c(c1)O[C@H](CN(C)C(=O)Nc1ccc(F)cc1)[C@H](C)CN([C@@H](C)CO)S2(=O)=O	6	-1	77	·	·	·	·
